Measurements from different studies.
Lines come from different studies, so protocols differ.
Observed: enzyme activity
Mode: inhibitor
EGFR L858R/T790M: Epidermal growth factor receptor (EGFR, Homo sapiens, UniProt P00533, L858R/T790M)
EGFR: Epidermal growth factor receptor (EGFR, Homo sapiens, UniProt P00533)
EGFR L858R: Epidermal growth factor receptor (EGFR, Homo sapiens, UniProt P00533, L858R)
EGFR C797S/L858R/T790M: Epidermal growth factor receptor (EGFR, Homo sapiens, UniProt P00533, C797S/L858R/T790M)

SMILES | target | test | conditions | IC50 [nM]
C=CC(=O)Nc1cc(Nc2nc(N3CCc4sccc4C3)c3cccnc3n2)c(OC)cc1N1CCC(N(C)C)CC1 | EGFR L858R/T790M | ELISA | – | 349
O=C(N/N=C/c1cccn1CCN1CCOCC1)Nc1cc2c(Nc3ccc(F)c(Cl)c3)ncnc2cc1O[C@H]1CCOC1 | EGFR | – | – | 0.6
Oc1ncnc2cc(Nc3nc(-c4ccc(C(F)(F)F)cc4)cs3)ccc12 | EGFR | ELISA | – | 2.17
COc1cc2ncnc(Nc3ccc(F)c(Cl)c3)c2cc1NC(=O)N/N=C/c1cccn1CCN(C)C | EGFR | – | – | 0.1
Oc1ncnc2cc(Nc3nc(-c4ccc(Cl)cc4)cs3)ccc12 | EGFR | ELISA | – | 4.81
COc1ccc(-c2nn(-c3ccc(S(C)(=O)=O)cc3)cc2C=N/N=c2\[nH]c(-c3ccc([N+](=O)[O-])cc3)cs2)cc1 | EGFR L858R/T790M | – | – | 80
O=C(N/N=C/c1cccn1CCCN1CCCCC1)Nc1cc2c(Nc3ccc(F)c(Cl)c3)ncnc2cc1O[C@H]1CCOC1 | EGFR L858R/T790M | – | – | 11.4
C=C(Cl)C(=O)Nc1cc(Nc2nc(Nc3cnn(C)c3)c3sccc3n2)c(OC)cc1N1CCN(C)CC1 | EGFR L858R/T790M | ELISA | – | 173
COc1cc2ncnc(NCCSc3ccc(Cl)cc3)c2cc1OC | EGFR | mobility shift | – | 320
COCCOc1cc2ncnc(Nc3ccc(OCCn4ccnc4[N+](=O)[O-])c(Cl)c3)c2cc1OCCOC | EGFR | FRET | – | 230
COc1ccc(-c2nn(-c3ccc(S(C)(=O)=O)cc3)cc2/C=N/N=c2\[nH]c(-c3ccc(Br)cc3)cs2)cc1 | EGFR L858R | – | – | 36
COc1ccc(-c2csc(Nc3ccc4c(O)ncnc4c3)n2)cc1 | EGFR | ELISA | – | 10.1
CCN(CC)CCCn1cccc1/C=N/NC(=O)Nc1cc2c(Nc3ccc(F)c(Cl)c3)ncnc2cc1O[C@H]1CCOC1 | EGFR | – | – | 0.5
COC(=O)/C=C/c1ccc2ncnc(Nc3cccc(C(F)(F)F)c3)c2c1 | EGFR | radiometric | – | 19.1
COc1cc2ncnc(Nc3ccc(OCCCn4ccnc4[N+](=O)[O-])c(Cl)c3)c2cc1OCCCN1CCOCC1 | EGFR | FRET | – | 180
CC(C)Cc1ccc(-c2nn(-c3ccc(S(C)(=O)=O)cc3)cc2/C=N/N=c2\[nH]c(-c3ccc([N+](=O)[O-])cc3)cs2)cc1 | EGFR L858R | – | – | 114
O=C(N/N=C/CN1CCOCC1)Nc1cc2c(Nc3ccc(F)c(Cl)c3)ncnc2cc1O[C@H]1CCOC1 | EGFR | – | – | 1.5
C=C(Cl)C(=O)Nc1cc(Nc2nc(N3CCc4sccc4C3)c3sccc3n2)c(OC)cc1N(C)CCN(C)C | EGFR C797S/L858R/T790M | ELISA | – | > 1000
C=CC(=O)Nc1cc(Nc2nccc(Nc3cc(Cl)c(F)cc3C(C)(C)O)n2)c(OC)cc1N1CC[C@@H](N(C)C)C1 | EGFR | – | with preincubation | 226
COc1ccc2c(Oc3ccc4c(C(=O)Nc5ccccc5N)cccc4c3)ccnc2c1 | EGFR | – | – | > 500
O=[N+]([O-])c1ccc(-c2csc(Nc3ccc4c(O)ncnc4c3)n2)cc1 | EGFR | ELISA | – | 2.93
CN1CCN(C/C=N/NC(=O)Nc2cc3c(Nc4ccc(F)c(Cl)c4)ncnc3cc2O[C@H]2CCOC2)CC1 | EGFR | – | – | 1.8
CCC(=O)Nc1cc(Nc2nc(N3CCc4sccc4C3)c3cccnc3n2)c(OC)cc1N1CCSCC1 | EGFR L858R/T790M | ELISA | – | > 1000
C=CC(=O)Nc1cc(Nc2nccc(-c3cn(C4CC4)c4ccccc34)n2)c(OC)cc1N(C)CCN(C)C | Epidermal growth factor receptor (EGFR, Homo sapiens, UniProt P00533, L861Q) | TR-FRET | – | 1.07
COc1cccc(CNc2ncnc3cc(Cl)ccc23)c1 | EGFR | mobility shift | – | 1700
C=C(Cl)C(=O)Nc1cc(Nc2nc(N3CCOCC3)c3sccc3n2)c(OC)cc1N(C)CCN(C)C | EGFR C797S/L858R/T790M | ELISA | – | > 1000
COc1cc2ncnc(Nc3ccc(F)c(Cl)c3)c2cc1NC(=O)N/N=C/c1cccn1CCCN(C)C | EGFR L858R/T790M | – | – | 24.3
C=C(Cl)C(=O)Nc1cc(Nc2nc(Nc3cnn(C)c3)c3sccc3n2)c(OC)cc1N(C)CCN(C)C | EGFR | ELISA | – | 100
CN(C)C/C=N/NC(=O)Nc1cc2c(Nc3ccc(F)c(Cl)c3)ncnc2cc1O[C@H]1CCOC1 | EGFR | – | – | 0.2
COCCOc1cc2ncnc(Nc3ccc(OCCCn4ccnc4[N+](=O)[O-])c(Cl)c3)c2cc1OCCOC | EGFR | FRET | – | 400
